Assay outcomes deposited in PubChem by several laboratories.
CSN deneddyl inh = inhibitors of CSN-mediated cullin deneddylation, primary screen, biochemical, fluorescence polarization, uHTS | COP9 signalosome complex subunit 5 (Homo sapiens), Q92905 | Purified CSN, SCF-Nedd8-OG deneddylation | inhibition, % at 12.5 µM | 360,000 tested, 0.38% active;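 active means pattern-corrected inhibition above about 35%, with an unprinted fluorescence ratio check between 0.5 and 1.5, limit read from the data, passing the limit was not always enough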;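 further: 0% = enzyme with substrate and 100% = substrate without enzyme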
Target sequence (Q92905 whole entry, looked up, one chain of several): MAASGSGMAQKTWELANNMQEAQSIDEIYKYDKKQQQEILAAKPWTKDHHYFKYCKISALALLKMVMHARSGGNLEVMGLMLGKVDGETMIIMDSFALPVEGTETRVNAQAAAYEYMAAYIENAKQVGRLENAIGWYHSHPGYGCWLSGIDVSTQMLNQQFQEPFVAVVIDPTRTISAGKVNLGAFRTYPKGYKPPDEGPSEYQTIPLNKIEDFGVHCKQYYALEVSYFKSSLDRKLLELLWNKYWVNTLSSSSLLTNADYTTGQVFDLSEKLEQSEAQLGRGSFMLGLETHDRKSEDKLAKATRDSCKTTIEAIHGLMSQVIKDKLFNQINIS
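Schedule: reaction 90 min, room temperature / Assay system: HEK293T-derived human Csn5 enzyme / Input: Csn5 at 0.24 nM final / Measure: inhibition of Csn5 cleavage, % / Control set: substrate-only high control, full reaction low control / Technique: fluorescence polarization of the substrate / Buffer or medium: Tris/NaCl/DTT buffer, pH 7.5 / Reagent: SCFSkp2-Nedd8OG substrate at 10 nM final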
EBNA-1 inhibitor = EBNA-1 DNA-binding inhibitors, primary screen, biochemical, fluorescence polarization; 300,000 tested, 0.34% active; inhibition, % at 14.8 µM; in the data active means inhibition above about 28%
LANA-H2B inh = blockers of LANA interaction with H2A/H2B – biochemical, FP readout, HTS, primary screen; Protein LANA1 (Human herpesvirus 8 type P (isolate GK18)), Q9QR71; cell-free LANA-H2A/H2B peptide, fluorescence polarization; inhibition, % (no concentration beside the values); 320,000 tested, 0.6% active; AID 2629, 2010; in the data active means inhibition mostly above about 10%, no sharp cut-off; inactive means mostly below about 6.7%
HNF4A DNA FP = change in binding of human HNF4A to DNA, primary screen, biochemical, fluorescence polarization, FITC-DNA | activity change, % at 10 µM | 1 h | Hepatocyte nuclear factor 4-alpha (Homo sapiens), P41235 | AID 1224865, 2016 | 360,000 tested, 0.3% active; in the data active means activity change above about 30%, passing the limit was not always enough
ZTA counter = blocks Epstein-Barr virus ZTA, an EBNA-1 counter-screen. P03206. 320,000 tested, 0.15% active. inhibition, % at 11 µM. ZTA-DNA binding, fluorescence polarization; in the data active means inhibition above about 33%
Target sequence (P03206 whole entry, looked up): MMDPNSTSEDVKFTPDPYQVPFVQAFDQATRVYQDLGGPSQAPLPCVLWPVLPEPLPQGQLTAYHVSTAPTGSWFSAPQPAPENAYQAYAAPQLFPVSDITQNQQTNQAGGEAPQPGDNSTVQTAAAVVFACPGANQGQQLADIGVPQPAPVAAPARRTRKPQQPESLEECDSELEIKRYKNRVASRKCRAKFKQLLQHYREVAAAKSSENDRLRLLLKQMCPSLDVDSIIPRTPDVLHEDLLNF
A1 inh = caspase 3/7 activation in MEF A1-2A-BIM cells, primary screen, A1 inhibitor project, cell-based, luminescence, HTS. Caspase-Glo 3/7 luminescence, 3 h; percent of clofoctol response, vehicle zero. caspase activation, % (no concentration beside the values). 330,000 tested, 0.066% active. AID 2462, 2010;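 active means over half of replicate activation scores above 10%, or exactly half above 10 with the replicate mean above 10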
EBNA-1 confirm = EBNA-1 DNA-binding inhibitors, retest, confirmation, biochemical, fluorescence polarization, triplicate; shares compounds with EBNA-1 inhibitor; Recombinant EBNA-1 DBD, Cy5-DNA fluorescence polarization; inhibition, % at 14.8 µM; 830 tested, 35% active; AID 2292, 2010;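 active means mean inhibition across replicates above a set limit taken from the earlier primary screen, cut at about 28% in these data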;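 further: plate controls were EBNA-1 protein with DMSO for no effect and wells lacking EBNA-1 for full effect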
ZTA DNA inh trip = EBV Zta DNA binding inhibitors, counter-screen for EBNA-1 inhibitor project, biochemical, fluorescence polarization, triplicate; shares compounds with EBNA-1 inhibitor; Zta-ZRE DNA binding, Cy5 fluorescence polarization; inhibition, % at 11.1 µM; 830 tested, under 10 active; AID 2328, 2010;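 active means mean inhibition over triplicates above a set limit taken from the primary EBNA-1 screen, cut at about 37% in these data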;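 further: purified full length Zta protein with Cy5 labeled ZRE DNA probe; 0% = Zta with DMSO and 100% = wells lacking Zta protein; inhibitors lower polarization by freeing the labeled DNA probe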
Active calls of the source: *; / = not tested or not shown; + = active, no number; ! = a repeat was not active. Only some compounds are listed: those with a hit (about 1.5% of all), similar ones and a draw of the others.

SMILES	CSN deneddyl inh	EBNA-1 inhibitor	LANA-H2B inh	HNF4A DNA FP	ZTA counter	A1 inh	EBNA-1 confirm	ZTA DNA inh trip
COc1ccc(Cn2c(N)c(C#N)c3nc4ccccc4nc32)cc1	8.2	0.5	0.7	10.9	0.6	-0.1	/	/
Fc1ccccc1CNC(=S)Nc1cccc(C(F)(F)F)c1	-2.0	-4.0	0.3	2.0	-4.0	0.1	/	/
NS(=O)(=O)c1ccc(Nc2nc3ccccc3nc2NS(=O)(=O)c2cccc([N+](=O)[O-])c2)cc1	-4.0	0.4	-4.4	-2.1	-8.0	-0.8	/	/
Cc1c(NC(=O)c2cc(-c3ccco3)on2)c(=O)n(-c2ccccc2)n1C	2.4	-2.8	-3.1	-1.6	-7.4	-0.3	/	/
CCCC(=O)N(Cc1cc(=O)[nH]c2ccccc12)c1ccccc1OC	0.3	28.1*	-4.3	2.0	-4.8	0.4	-1.6	2.7
Nc1nc(-c2ccc3c(c2)CCCC3)cs1	-4.1	53.1*	1.2	1.6	-16.6	-2.6	7.4	-5.7
O=C1N=C(N2CCCCC2)S/C1=C\c1cn[nH]c1-c1ccccc1	2.1	90.8*	2.4	0.4	13.7	-0.8	14.8	0.1
Cc1cc(N/N=C/c2c(O)ccc3ccccc23)nc(-c2ccccc2O)n1	1.9	49.0*	0.7	1.1	12.1	0.0	20.5	1.2
CCOC(=O)C1=C(c2ccccc2)N=c2s/c(=C\c3cc(OC)c(OC)c(OC)c3)c(=O)n2C1c1cccs1 (stereo not drawn)	-0.7	-0.3	0.5	13.4	5.6	-0.1	/	/
Cc1cc(N2CCN(CC(O)C(F)(F)F)CC2)c2ccccc2n1 (stereo not drawn)	-1.5	+	-3.5	2.0	13.0	-0.1	-1.7	-13.4
CC(C)Cn1c(=S)[nH]c2cc(Cl)ccc21	-3.4	2.4	1.4	-1.2	-4.9	0.7	/	/
COc1ccc(S(=O)(=O)N2CCCCC2)cc1NC(=O)c1cccs1	-1.4	35.5*	2.6	0.1	-8.3	1.3	31.8*	-1.2
CCOc1ccccc1-n1c(=O)c2ccccc2c2ccccc2c1=O	-6.7	4.7	2.8	-1.2	1.1	0.6	/	/
COc1ccc(OC)c(NC(=O)C2CCCN(S(=O)(=O)c3ccc(-n4cnnn4)cc3)C2)c1 (stereo not drawn)	1.6	48.8*	-0.4	2.1	-11.1	-0.3	41.0*	9.5
COc1ccccc1Cc1c(-c2ccc(Cl)cc2)nc2c(Cl)cc(C(F)(F)F)cn12	2.0	/	/	11.2	/	/	/	/
COc1cc(Cn2c(N)c(C#N)c3nc4ccccc4nc32)cc(OC)c1	3.1	92.5*	-2.6	3.5	-7.3	-0.1	25.2	-2.6
S=C(Nc1ccc2nccnc2c1)N1CCOCC1	7.6	6.5	-2.0	-3.1	13.8	-3.9	/	/
CC1(C)O[C@@H]2C[C@H]3[C@@H]4CCC5=CC(=O)C=C[C@]5(C)[C@@]4(F)[C@@H](O)C[C@]3(C)[C@]2(C(=O)CO)O1	3.3	14.4	3.1	1.1	-8.7	1.0	/	/
COc1c(F)c(F)c(C(=O)Nc2ccc(NC(=O)Cc3ccccc3)cc2)c(F)c1F	0.4	1.1	-4.5	2.1	7.7	0.1	/	/
COc1ccc(NS(=O)(=O)c2ccc(O)c(NC(=O)c3ccc(S(=O)(=O)N4CCCCCC4)cc3)c2)cc1	11.0	28.3*	-2.7	-5.5	15.1	0.9	3.1	4.3
CC(=O)c1ccc(Oc2ccc(C(C)=O)cc2)cc1	1.4	-6.8	6.5	0.2	-22.5	0.2	/	/
COC(=O)Cc1c(C)c2ccc(OC3CCCCC3=O)c(C)c2oc1=O (stereo not drawn)	4.5	125.4*	2.7	-2.2	23.8	1.1	-1.4	-3.9
COCCn1c(SCC(=O)Nc2ccccc2OC)nc2c([nH]c3ccccc32)c1=O	2.8	30.2*	1.2	2.0	13.3	0.1	-2.5	16.9
CC(OCc1ccccc1)C(NC(=O)OC(C)(C)C)C(=O)NCC1CCCO1 (stereo not drawn)	-2.6	46.1*	-1.6	-3.9	-12.2	0.0	-7.8	-4.4
COc1ccc(NC(=O)c2ccc3c(c2)CCN3S(=O)(=O)c2ccccc2)c(OC)c1	-0.8	28.3*	-1.0	2.0	-1.1	-1.1	15.1	5.0
SMILES	CSN deneddyl inh	EBNA-1 inhibitor	LANA-H2B inh	HNF4A DNA FP	ZTA counter	A1 inh	EBNA-1 confirm	ZTA DNA inh trip
Cc1ccc(N(Cc2ccc(C(=O)NC3CCCCC3)cc2)S(C)(=O)=O)cc1C	1.7	30.9*	-4.1	0.4	-3.7	0.6	34.2*	-13.9
NC(=O)C[N+]1(CC#CC(O)(c2ccccc2)c2ccccc2)CCCC1	-14.7	128.3*	0.1	0.2	12.4	-0.9	1.6	-1.2
Cc1ccc(Sc2ncccc2O)cc1	-1.5	5.9	-5.5	0.7	9.5	-0.1	/	/
COc1cc(/C=C(\C#N)c2nc3ccccc3o2)ccc1O	109.4	-14.9	-3.2	190.0	-3.2	-5.5	/	/
CCC(=O)Nc1ccc(Cl)c(NC(=S)NC(=O)COc2ccc(Cl)cc2)c1	-8.7	58.2*	2.8	-2.5	0.6	0.2	8.4	17.4
CCN(CCn1cccn1)C(=O)c1cc(COc2ccccc2SC)on1	-0.8	/	5.8	1.9	/	-1.4	/	/
COc1ccc(CN2CCOCCOCCN(Cc3ccc(OC)cc3)CCOCCOCC2)cc1	-3.2	2.8	-1.4	1.1	1.9	1.2	/	/
COc1ccccc1NC(=O)c1c(N=Cc2c(O)ccc3ccccc23)cnn1C	2.3	39.0*	-4.2	1.7	8.1	1.9	8.7	1.6
CN(C)c1ccc(NC(=O)Nc2nc(C(N)C3CCCCC3)cs2)cc1 (stereo not drawn)	-1.7	/	/	3.0	/	/	/	/
Cc1cc(Cl)ccc1-c1nc(NCc2ccccc2)nc2ccsc12	-0.8	/	/	1.7	/	/	/	/
Cc1cc(C)n(-c2ccc(C(=O)OCC(=O)NC(c3ccccc3)c3ccccc3)cc2)n1	5.5	32.1*	-2.4	-1.0	18.6	0.5	25.8	2.4
C=CCOc1ccc(-c2nc3c(c(=O)[nH]c(=O)n3Cc3ccccc3)n2CCCOC)cc1	2.6	29.1*	0.7	1.9	16.3	-0.1	-2.0	-2.7
